Measured values published in ChEMBL document CHEMBL5107964, “Development of 2-deoxystreptamine-nucleobase conjugates for the inhibition of oncogenic miRNA production” (RSC Med Chem, 2022).
pIC50, pKd: −log10 of the molar value. One block for each compound: values may come before it. The source made the active and inactive calls. The rule behind the calls is not given here.

What was measured:
[1] = Binding affinity to 5'FAM-labeled Precursor microRNA-372 (unknown origin) assessed as dissociation constant incubated for 4 hrs by fluorescence-based assay
Outline: (§1)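 Each 5'-FAM-labelled pre-miRNA (10 nM) was folded in 20 mM Tris-HCl pH 7.4, 12 mM NaCl, 1 mM DTT by heating at 90°C for 2 min, holding at 4°C for 10 min and returning to room temperature over 15 min. Ligand was added in 15 dilutions (0.030 nM–0.5 mM). Fluorescence (ex 485, em 535 nm) was read after 4 h. Runs were in duplicate, repeated at least three times, and KD came from a 1:1 binding model.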

[2] = Binding affinity to 5'FAM-labeled Precursor microRNA-372 (unknown origin) assessed as dissociation constant incubated for 4 hrs in presence of tRNA by fluorescence-based assay
Outline: (§2)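 KD was measured with 10 nM folded 5'-FAM-pre-miR-372 in 20 mM Tris-HCl pH 7.4, 12 mM NaCl, 1 mM DTT, with 100 eq. competitor added to the RNA. Competitor was tRNA or duplex DNA from two 15-mer strands annealed at 90°C for 5 min then slowly cooled. Ligand was added in 15 dilutions (0.030 nM–0.5 mM) and fluorescence (ex 485, em 535 nm) read after 4 h. A 1:1 model was fitted.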

[3] = Selectivity ratio of Kd for binding affinity to 5'FAM-labeled Precursor microRNA-372 (unknown origin) in presence of tRNA to Kd for binding affinity to 5'FAM-labeled Precursor microRNA-372 (unknown origin)
[4] = Binding affinity to 5'FAM-labeled Precursor microRNA-372 (unknown origin) assessed as dissociation constant incubated for 4 hrs in presence of DNA by fluorescence-based assay; outline: as §2
[5] = Selectivity ratio of Kd for binding affinity to 5'FAM-labeled Precursor microRNA-372 (unknown origin) in presence of DNA to Kd for binding affinity to 5'FAM-labeled Precursor microRNA-372 (unknown origin)
[6] = Inhibition of 5'FAM-labeled and 3'DAB-labeled Precursor microRNA-372 (unknown origin) assessed as inhibition of Dicer-induced pre-miR-372 cleavage by measuring fluorescence incubated for 4 hrs in presence of human recombinant Dicer by FRET Dicer assay
Outline: (§3)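 The pre-miRNA beacon (50 nM; 5'-FAM, 3'-dabcyl) in 20 mM Tris-HCl pH 7.4, 12 mM NaCl, 1 mM DTT was preincubated with inhibitor (12 dilutions) for 30 min at room temperature. Human recombinant Dicer was then added. After 4 h at 37°C the fluorescence increase (ex 485, em 535 nm) was read. Assays were in duplicate, repeated three times, and IC50 was obtained by nonlinear regression.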

[7] = Inhibition of Precursor microRNA-372 in human HEK293 cell lysate assessed as inhibition of Dicer-induced pre-miR-372 maturation by measuring fluorescence incubated for 4 hrs by FRET Dicer assay; assay type: subcellular
Outline: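 The FRET cleavage assay used 50 nM pre-miR-372 beacon (5'-FAM, 3'-dabcyl), with HEK293 whole-cell lysate in place of recombinant enzyme. Inhibitor was preincubated with the beacon for 30 min at room temperature. After 4 h at 37°C the fluorescence rise (ex 485, em 535 nm) was measured. IC50 was obtained by nonlinear regression.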

[8] = Inhibition of 5'FAM-labeled and 3'DAB-labeled Precursor microRNA-18a (unknown origin) assessed as inhibition of Dicer-induced pre-miR-18a cleavage by measuring fluorescence incubated for 4 hrs in presence of human recombinant Dicer by FRET Dicer assay; outline: as §3
[9] = Inhibition of 5'FAM-labeled and 3'DAB-labeled Precursor microRNA-148a (unknown origin) assessed as inhibition of Dicer-induced pre-miR-148a cleavage by measuring fluorescence incubated for 4 hrs in presence of human recombinant Dicer by FRET Dicer assay; outline: as §3
[10] = Binding affinity to 5'FAM-labeled Precursor microRNA-18a (unknown origin) incubated for 4 hrs by fluorescence-based assay; outline: as §1
[11] = Binding affinity to 5'FAM-labeled Precursor microRNA-148a (unknown origin) incubated for 4 hrs by fluorescence-based assay; outline: as §1

pKd [1]: 5.45
pKd [2]: 5.41
Selectivity ratio [3]: 1.1
pKd [4]: 5.37
Selectivity ratio [5]: 1.2
pIC50 [7]: < 3.30
pIC50 [6]: 4.09
pIC50 [8]: 4.69
pIC50 [9]: 4.74
Activity [10]: Active
Activity [11]: Active
SMILES: Nc1cccc(-c2cn(Cc3cn(CCO[C@H]4[C@H](O)[C@@H](O)[C@H](N)C[C@@H]4N)nn3)cn2)c1

pKd [1]: 5.79
pKd [2]: 5.44
Selectivity ratio [3]: 2.2
pKd [4]: 5.68
Selectivity ratio [5]: 1.3
pIC50 [6]: 4.14
SMILES: CCCCNC(=O)Nc1cccc(-c2cn(Cc3cn(CCO[C@H]4[C@H](O)[C@@H](O)[C@H](N)C[C@@H]4N)nn3)cn2)c1

pKd [1]: 5.29
pKd [2]: 5.07
Selectivity ratio [3]: 1.7
pKd [4]: 4.96
Selectivity ratio [5]: 2.1
pIC50 [6]: 4.13
pIC50 [8]: 4.05
pIC50 [9]: 4.07
Activity [10]: Active
Activity [11]: Active
SMILES: N[C@@H]1C[C@H](N)[C@@H](OCCn2cc(CCC(=O)NCC(=O)Nc3nc(-c4ccccc4)cs3)nn2)[C@H](O)[C@H]1O

pKd [1]: 5.17
pKd [2]: 5.07
Selectivity ratio [3]: 1.3
pKd [4]: 5.04
Selectivity ratio [5]: 1.3
pIC50 [6]: < 4.00
pIC50 [8]: 3.75
pIC50 [9]: < 3.30
Activity [10]: Active
Activity [11]: Active
SMILES: N[C@@H]1C[C@H](N)[C@@H](OCCn2cc(Cn3cnc(-c4cccc(NC(=O)c5ccc6ccccc6c5)c4)c3)nn2)[C@H](O)[C@H]1O

pKd [1]: 6.20
pKd [2]: 5.58
pKd [4]: 5.53
pIC50 [7]: 4.53
pIC50 [6]: 4.90
Activity [10]: Active
Activity [11]: Active
SMILES: N[C@@H]1C[C@H](N)[C@@H](OCCn2cc(Cn3cnc(-c4cccc(NC(=O)c5ccccc5)c4)c3)nn2)[C@H](O)[C@H]1O

The next lines start with the compound.

SMILES: CCCCNC(=O)Nc1cccc(-c2cn(Cc3cn(C[C@H]4O[C@@H](O[C@@H]5[C@@H](O)[C@H](N)C[C@H](N)[C@H]5O[C@H]5O[C@H](CN)[C@@H](O)[C@H](O)[C@H]5N)[C@H](O)[C@@H]4O[C@H]4O[C@@H](CN)[C@@H](O)[C@H](O)[C@H]4N)nn3)cn2)c1
pKd [1]: 7.34
pKd [2]: 7.79
Selectivity ratio [3]: 1.1
pKd [4]: 7.65
Selectivity ratio [5]: 1.5
pIC50 [6]: 4.59

SMILES: N[C@@H]1C[C@H](N)[C@@H](O)[C@H](O)[C@H]1O
pKd [1]: < 3.00

SMILES: Nc1ncnc2c1ncn2Cc1cn(CCO[C@H]2[C@H](O)[C@@H](O)[C@H](N)C[C@@H]2N)nn1
pKd [1]: 4.95
pKd [2]: < 3.00
pKd [4]: 4.33
Selectivity ratio [5]: 4.2

SMILES: NC[C@@H]1O[C@H](O[C@H]2[C@@H](O)[C@H](O[C@@H]3[C@@H](O)[C@H](N)C[C@H](N)[C@H]3O[C@H]3O[C@H](CN)[C@@H](O)[C@H](O)[C@H]3N)O[C@@H]2Cn2cc(Cn3cnc(-c4cccc(NC(=O)c5ccccc5)c4)c3)nn2)[C@H](N)[C@@H](O)[C@@H]1O
pKd [1]: 7.72
pKd [2]: 7.68
Selectivity ratio [3]: 1.1
pKd [4]: 7.61
Selectivity ratio [5]: 1.3
pIC50 [7]: 4.69
pIC50 [6]: 5.08

SMILES: Nc1ccn(Cc2cn(CCO[C@H]3[C@H](O)[C@@H](O)[C@H](N)C[C@@H]3N)nn2)c(=O)n1
pKd [1]: 4.00
pKd [2]: < 3.00
pKd [4]: < 3.00

SMILES: N[C@@H]1C[C@H](N)[C@@H](OCCn2cc(Cn3ccc(O)nc3=O)nn2)[C@H](O)[C@H]1O
pKd [1]: 4.77
pKd [2]: < 3.00
pKd [4]: < 3.00
